# Bioassay records: PubChem BioAssay, several laboratories
# Hits are enriched below; roughly 3.6% of the tested compounds scored in any of these assays.
# ATG4B inhibitor: ATG4B protease inhibitors, primary screen, biochemical, fluorescence, uHTS. Cysteine protease ATG4B (Homo sapiens), Q9Y4P1. ATG4B cleavage of LC3-PLA2, NBD-HPC fluorescence, 1 h. inhibition, % at 8.33 µM. 340,000 compounds, 0.51% hits; in the data active = inhibition above about 40%
# SENP1 inh: human SENP1 catalytic domain inhibitors, primary screen, biochemical, FRET, uHTS; Sentrin-specific protease 1 (Homo sapiens), Q9P0U3; recombinant SENP1 catalytic domain, CyPet-SUMO1-YPet FRET cleavage; inhibition, % at 10 µM; 360,000 compounds, 0.21% hits; AID 624204, 2012;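 active = inhibition at least 30% at 10 µM, raw YFP signal under a set limit, fluorescence ratio 0.5 to 1.5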
# Target sequence (Q9P0U3 419-644 limits assumed): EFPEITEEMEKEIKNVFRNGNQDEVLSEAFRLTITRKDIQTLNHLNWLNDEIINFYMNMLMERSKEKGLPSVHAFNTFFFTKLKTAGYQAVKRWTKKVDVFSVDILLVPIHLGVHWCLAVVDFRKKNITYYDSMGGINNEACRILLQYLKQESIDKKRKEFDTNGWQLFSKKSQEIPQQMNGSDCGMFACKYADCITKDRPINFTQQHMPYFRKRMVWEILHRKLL
#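 Assay system – human recombinant His6-tagged SENP1 catalytic domain enzyme · Input – SENP1 enzyme, 20 pM final · Buffer or medium – Tris pH 8 buffer plus EDTA, NaCl, BME, BSA, NP40, catalase · Schedule – 50 min reaction at room temperature · Technique – FRET read of cyan and yellow fluorescence · Control set – no-enzyme wells low, DMSO-plus-enzyme wells high control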
# NR3A LBD binder: binders of NR3A ligand-binding domain, primary screen, biophysical, differential scanning fluorimetry, uHTS; Glutamate receptor ionotropic, NMDA 3A (GRIN3A) ligand-binding domain; NR3A LBD differential scanning fluorimetry, Tm shift; 0% = protein alone, 100% = glycine-bound protein; Tm shift relative to glycine control, % at 25 µM; 340,000 compounds, 2.5% hits; AID 1259313, 2017;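 active = melting temperature shift of at least 10% of the positive control shift, at one fixed dose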
# UCH37 DUB inh: inhibitors of human UCH37 deubiquitinase, primary screen, biochemical, Ub-AMC cleavage, fluorescence; purified proteasome/UCH37; Ubiquitin carboxyl-terminal hydrolase isozyme L5 (Homo sapiens), Q9Y5K5; inhibition, % (no concentration beside the values); 330,000 compounds, 0.33% hits;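 active = mean inhibition over replicate wells above about 20%, limit read from the data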
# Target sequence (Q9Y5K5 whole entry, looked up): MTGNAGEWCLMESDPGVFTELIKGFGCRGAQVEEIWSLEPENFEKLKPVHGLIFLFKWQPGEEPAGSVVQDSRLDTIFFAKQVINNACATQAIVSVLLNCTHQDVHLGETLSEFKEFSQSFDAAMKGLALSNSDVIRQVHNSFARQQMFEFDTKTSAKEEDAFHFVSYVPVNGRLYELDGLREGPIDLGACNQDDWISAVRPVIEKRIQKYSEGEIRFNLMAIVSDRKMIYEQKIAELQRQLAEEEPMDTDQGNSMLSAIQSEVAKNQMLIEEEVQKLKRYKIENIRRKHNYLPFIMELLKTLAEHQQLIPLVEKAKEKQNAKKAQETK
#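 Schedule: 30 min plus 25 min, room temperature / Material: human UCH37 within purified proteasomes / Technique: AMC fluorescence intensity at 355/460 nm / Buffer or medium: pH 7.4 Tris-HCl (50 mM) with ovalbumin, ATP-MgCl2, DTT / Controls: wells without proteasome as full block, compound-free enzyme plus substrate as uninhibited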
# NadD inh: inhibitors of S. aureus NadD, primary screen, biochemical, colorimetric, uHTS; Nicotinate-nucleotide adenylyltransferase NadD (Staphylococcus aureus N315); purified NadD enzyme, colorimetric absorbance read-out; inhibition, % at 20 µM; 360,000 compounds, 0.78% hits; AID 602399, 2012; in the data active = inhibition above about 26%
# Numbers stand for hits; 0 = inactive; - = not tested or not shown.
SMILES,ATG4B inhibitor,SENP1 inh,NR3A LBD binder,UCH37 DUB inh,NadD inh
CCOC(=O)c1cc(NC(=O)CCC(=O)O)ccc1N1CCCCC1,0,0,0,0,0
O=c1cc(-c2ccccc2)oc2ccc(Cl)cc12,0,0,14,-,0
O=C(CCN1C(=O)/C(=C/C=C/c2ccccc2)SC1=S)Nc1nccs1,0,0,0,0,41.1
Fc1ccc(NC(=S)NCCN2CCOCC2)cc1,0,0,0,0,0
C=C(C)COc1ccc(-c2ncncc2Oc2ccc(OC)cc2)c(O)c1,0,0,21,0,0
COc1ccccc1C(CNC(=O)c1ccc(NS(=O)(=O)c2ccc(F)c(C)c2)cc1)N(C)C (stereo not given),0,0,10,0,0
Cc1nc2ccc(C(=O)NN=Cc3ccccc3O)cc2[nH]1,-,-,-,0,-
Cc1cc(Cl)ccc1OCC(=O)NNC(=O)C1CCN(c2ncnc3sc(C)c(C)c23)CC1,0,0,0,0,0
CCOc1ccc(NC(=O)Nc2ccc3c(c2)nnn3C)cc1,0,0,16,0,0
Nn1c(SCC(=O)Nc2ccc3c(c2)OCCO3)nnc1-c1ccncc1,0,0,17.4,0,0
COc1ccc(-c2csc3ncnc(N4CCN(c5cccc(Cl)c5)CC4)c23)cc1,0,0,17.6,0,0
O=C(Nc1cccc(Cl)c1)OCc1cn(-c2ccccc2)nn1,0,0,11,0,0
O=C(N=Nc1c(O)[nH]c2ccccc12)c1cc(-c2cccs2)[nH]n1,0,0,22,-,0
Cc1cc(C(=O)NN=Cc2ccc(-c3ccc(F)cc3)o2)c(C)o1,0,0,15.5,0,0
Fc1cccc2sc(Nc3nc4ccccc4s3)nc12,0,0,28,0,0
O=C(CCCCCCC(=O)c1ccccc1)c1ccccc1,0,0,0,0,0
Cc1ccnc(Nc2nc(-c3c(C)nc4sccn34)cs2)c1,0,0,16.4,0,0
CCN(CC)S(=O)(=O)c1cccc(C(=O)NN=Cc2c(C)nn(-c3ccccc3)c2Cl)c1,-,-,-,0,-
O=C(c1cc(-c2ccc(O)cc2)on1)N1CCN(c2ccccc2)CC1,0,0,11.6,0,0
COc1ccccc1NC(=O)c1c(N=Cc2c(O)ccc3ccccc23)cnn1C,0,0,0,0,0
Nc1nn2c(-c3ccccc3)cc(=O)[nH]c2c1N=Nc1ccc(O)cc1,0,0,27,0,0
COCCNC(=O)c1onc(CSc2cccc(OC)c2)c1C(=O)O,0,0,0,0,0
O=C(Cc1ccccc1)NCC(=O)OCC(=O)c1ccc(Cl)c([N+](=O)[O-])c1,0,0,12,-,0
COc1ccc(C(=O)NCCNc2ccc([N+](=O)[O-])cc2)cc1,0,0,14,0,0
Cc1ccc(Cn2cccc2C=NNC(=S)Nc2ccc(C)cc2)cc1,-,-,-,0,-
SMILES,ATG4B inhibitor,SENP1 inh,NR3A LBD binder,UCH37 DUB inh,NadD inh
O=C(NC(=S)N(Cc1ccccc1)c1ccccn1)C1CC1,0,0,17,0,0
CC1(C)C=Cc2c(ccc(-c3coc4cc(O)ccc4c3=O)c2O)O1,-,-,-,0,-
Cc1ccc(-c2nnc(SCC(=O)NN=Cc3ccccc3C(=O)O)n2-c2ccc(C)cc2)cc1,-,-,-,0,-
C=CCN=C1SCC(=O)N1S(=O)(=O)c1ccc(C)cc1,0,0,0,0,0
CC(=O)c1c(C)[nH]c(C(=O)OCC(=O)Nc2ccc3[nH]c(=O)[nH]c3c2)c1C,0,0,21,0,0
COc1ccc(C(=O)Nc2ccc3[nH]ccc3c2)cc1,0,0,31,0,0
O=C(CSc1nnc(-c2n[nH]c3ccccc23)n1-c1ccccc1)Nc1cccc(Cl)c1,0,0,22,0,0
O=C1NC(=O)/C(=C\c2ccc(OCc3ccccc3)cc2)S1,0,0,0,0,0
Nc1ccccc1N=Cc1ccc(-c2cccc(Cl)c2)o1,0,0,21.6,0,0
Cc1nn(-c2ccccc2)c(C)c1/C=C1\C(=O)N(C)C(=S)N1C,0,0,0,0,0
COc1cc(/C=N/NC(=O)c2ccccc2O)ccc1OCC(=O)Nc1ccccc1,0,0,37,-,0
COCc1cc(C)nc(OCC(=O)NN=Cc2ccco2)c1C#N,-,-,-,0,-
O=C(CN1CCN(C(=O)c2ccco2)CC1)Nc1cc(C(F)(F)F)ccc1Cl,0,0,14.2,0,0
Cc1nc(/N=C(\N)NC(=O)c2ccccc2)nc2ccccc12,0,0,0,-,0
CCOc1ccc(C=NNc2ccc(C(F)(F)F)cc2[N+](=O)[O-])cc1O,-,-,-,0,-
O=C(Nc1cccc(F)c1)Nc1cccc(Cl)c1,0,0,42,0,0
CCOc1ccc(-n2nnc3c(=O)n(CC(=O)N4CCCc5ccccc54)cnc32)cc1,0,0,14.8,0,0
O=C(Nc1nccs1)c1cc(-c2ccccc2)nn1-c1ccccc1,0,0,11.5,0,0
CCOC(=O)Cn1nnnc1CN(Cc1cccs1)Cc1cc2cc(C)cc(C)c2[nH]c1=O,0,0,0,0,0
O=C(OC(C(=O)Nc1cccc(C(F)(F)F)c1)c1ccccc1)C1CCCCC1 (stereo not given),0,0,14,0,0
O=C(N/N=C/c1ccc(Cl)cc1)c1cc2c(s1)-c1ccccc1CC2,0,0,12,-,0
Cc1nc(SCC(=O)Nc2nc3ccccc3s2)c(C#N)c(C)c1C,0,0,0,0,0
Cc1ccc(C(C)C)c(OCc2ccc(C(=O)N/N=C/c3cccc(O)c3O)cc2)c1,0,0,24,-,0
COc1ccc(C=NNC(=O)c2ccn[nH]2)cc1Cn1nc(C)c([N+](=O)[O-])c1C,-,-,-,0,-
CCOc1ccc(S(=O)(=O)NCCC(=O)NCCOc2ccccc2OC)cc1,0,0,21,0,0
CC(=O)Nc1cccc(-c2cc(NC(C)=O)c3ncc(-c4cccc(C(C)=O)c4)n3c2)c1,-,0,-,-,0
O=C(Nc1ccc([N+](=O)[O-])cc1)C1CC1(c1ccccc1)c1ccccc1 (stereo not given),0,0,0,0,0
COC(=O)c1ccc(/C=N/NC(=O)c2ccc3nc[nH]c3c2)cc1,0,0,11,-,0
Cc1oc(-c2ccccc2Cl)nc1CS(=O)CC(=O)NCCc1ccccc1 (stereo not given),0,0,0,0,0
Cc1cc(NC(=O)c2ccc(Cl)cc2)cc(C)c1OCC(=O)N1CCOCC1,0,0,12.6,0,0
